ChEMBL document CHEMBL1141444, “Sorbifolivaltrates A-D, diene valepotriates from Valeriana sorbifolia(1)” (J Nat Prod, 2007)

assay: Cytotoxicity against human PC3M cells by MTT assay; format: functional, cell-based; conditions: PC-3M
In short: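 Human metastatic prostate PC-3M cells seeded at 2000/well, recovered overnight; serial drug dilutions in medium added in quadruplicate, DMSO as negative and doxorubicin as positive control. Incubated about 40 h at 37 °C, 5% CO2, then MTT 0.4 mg/mL for 4 h; medium removed, DMSO added, absorbance read at 650 nm. Percent inhibition plotted to derive IC50.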

SMILES | IC50 [µM]
CC(=O)O[C@H]1C=C2C(COC(=O)CC(C)C)=CO[C@@H](OC(=O)CC(C)C)[C@@H]2[C@@]12CO2 | 3.1
CC(=O)OCC1=CO[C@@H](OC(=O)C=C(C)C)[C@H]2C1=C[C@H](OC(=O)CC(C)C)[C@]2(O)COC(=O)CC(C)C | 8.9
CCC(C)CC(=O)O[C@H]1C=C2C(COC(C)=O)=CO[C@@H](OC(=O)C=C(C)C)[C@@H]2[C@@]1(O)COC(=O)CC(C)C (stereo not given in full) | 7.3
CCC(C)CC(=O)O[C@H]1C=C2C(COC(C)=O)=CO[C@@H](OC(=O)C=C(C)C)[C@@H]2[C@@]12CO2 (stereo not given in full) | 12.2
CC(C)CC(=O)OCC1=CO[C@@H](OC(=O)CC(C)(C)O)[C@H]2C1=C[C@H](OC(=O)CC(C)C)[C@]2(O)COC(=O)CC(C)C | 8.9
CC(=O)OCC1=CO[C@@H](OC(=O)C=C(C)C)[C@H]2C1=C[C@H](OC(=O)CC(C)C)[C@]21CO1 | 20
CC(=O)OCC1=CO[C@@H](OC(=O)CC(C)(C)O)[C@H]2C1=C[C@H](OC(=O)CC(C)C)[C@]2(O)COC(=O)CC(C)C | 11.1
CC(C)=CC(=O)O[C@@H]1OC=C(COC(=O)CC(C)C)C2=C[C@H](OC(=O)CC(C)C)[C@]3(CO3)[C@H]21 | 2.6
COc1cccc2c1C(=O)c1c(O)c3c(c(O)c1C2=O)C[C@@](O)(C(=O)CO)C[C@@H]3O[C@H]1C[C@H](N)[C@H](O)[C@H](C)O1 [DOXORUBICIN] | 1.26
CC(=O)OCC1=CO[C@@H](OC(=O)CC(C)C)[C@H]2C1=C[C@H](OC(=O)CC(C)C)[C@]21CO1 [VALTRATE] | 1.7
